According to ChEMBL document CHEMBL1146725, “Discovery and SAR of potent, orally available and brain-penetrable 5,6-dihydro-4H-3-thia-1-aza-benzo[e]azulen- and 4,5-dihydro-6-oxa-3-thia-1-aza-benzo[e]azulen derivatives as neuropeptide Y Y5 receptor antagonists” (Bioorg Med Chem Lett, 2004):

Key:
[1] = biological target: T1, Neuropeptide Y receptor type 5 (Homo sapiens, UniProt Q15761); test: (§1) In vitro binding affinity against human neuropeptide Y5 receptor
T1 sequence (Q15761 whole entry): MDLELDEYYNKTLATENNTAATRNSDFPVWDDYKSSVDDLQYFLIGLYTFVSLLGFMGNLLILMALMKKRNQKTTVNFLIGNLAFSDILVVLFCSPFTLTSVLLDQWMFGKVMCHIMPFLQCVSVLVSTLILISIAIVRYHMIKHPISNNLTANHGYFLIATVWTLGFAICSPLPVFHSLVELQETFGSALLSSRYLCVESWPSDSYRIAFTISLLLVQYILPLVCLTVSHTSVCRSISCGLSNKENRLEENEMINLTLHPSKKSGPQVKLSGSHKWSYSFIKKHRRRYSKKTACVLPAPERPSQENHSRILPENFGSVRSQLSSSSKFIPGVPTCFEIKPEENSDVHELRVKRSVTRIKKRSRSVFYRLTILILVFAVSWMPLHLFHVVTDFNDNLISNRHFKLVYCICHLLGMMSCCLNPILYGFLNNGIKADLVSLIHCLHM

[2] = biological target: T1, Neuropeptide Y receptor type 5; test: In vitro binding affinity against human neuropeptide Y5 receptor measured as Ca+ response
Method in brief: (§2)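 Reported as IC50 (nM), each value the mean of three separate experiments.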

[3] = Concentration (30 mg/kg, p.o.) in rat plasma after 6 hours; format: ADME, organism-based; conditions: plasma, po
Method in brief: (§3)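 Male rats (RA238), fasted overnight, given 30 mg/kg by oral gavage (5 mL/kg) in 20% Cremophore EL/water (w/w). Plasma and hypothalamus were sampled at 2 and 6 h post-dose and levels measured by LC-MS. Values are the mean of 3-6 animals per time point, as µg/mL plasma and µg/g hypothalamus.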

[4] = Concentration (30 mg/kg, p.o.) in rat hypothalamus after 2 hours; format: ADME, organism-based; conditions: hypothalamus, po; method in brief: as §3
[5] = Concentration (30 mg/kg, p.o.) in rat plasma after 2 hours; format: ADME, organism-based; conditions: plasma, po; method in brief: as §3
[6] = Concentration (30 mg/kg, p.o.) in rat hypothalamus after 6 hours; format: ADME, organism-based; conditions: hypothalamus, po; method in brief: as §3
[7] = biological target: T1, Neuropeptide Y receptor type 5; test: as §1; method in brief: as §2; remark: listed apart in the source

IC50 [1] [nM] | Structure (SMILES) | also measured
2 | CC(=O)N1CCC(CNc2nc3c(s2)CCCc2ccc(F)cc2-3)CC1 | IC50 [2]: 254 nM; concentration at 6 h [3]: 70 ng/mL; concentration at 2 h [4]: 3700 ng/g; concentration at 2 h [5]: 950 ng/mL; concentration at 6 h [6]: 290 ng/g
20 | O=C(c1ccccc1F)N1CCC(CNc2nc3c(s2)CCCc2ccc(F)cc2-3)CC1 | 
150 | O=C(CCN1CCCCC1)N[C@H]1CC[C@H](CNc2nc3c(s2)CCCc2ccc(F)cc2-3)CC1 | 
7 | CCCCC(=O)N1CCC(CNc2nc3c(s2)CCOc2ccc(C)cc2-3)CC1 | 
290 | CN(C)CCCC(=O)N[C@H]1CC[C@H](CNc2nc3c(s2)CCCc2ccc(F)cc2-3)CC1 | 
17 | Cc1ccc2c(c1)-c1nc(NCC3CCN(C(=O)[C@@H]4CCCO4)CC3)sc1CCO2 | 
28 | CCOCC(=O)N1CCC(CNc2nc3c(s2)CCOc2ccc(F)cc2-3)CC1 | 
4 | O=C(CN1CCCCC1)N1CCC(CNc2nc3c(s2)CCCc2ccc(F)cc2-3)CC1 | concentration at 6 h [3]: 130 ng/mL; concentration at 2 h [4]: 1170 ng/g; concentration at 2 h [5]: 240 ng/mL; concentration at 6 h [6]: 620 ng/g
15 | CC(=O)C1(c2ccccc2)CCC(CC(=O)Nc2nc3c(s2)CCCc2ccc(F)cc2-3)CC1 (centres undefined) | 
4 | CN(C)CC(=O)N1CCC(CNc2nc3c(s2)CCCc2ccc(F)cc2-3)CC1 | 
99 | CC(C)C(=O)N1CCC(CNc2nc3c(s2)CCOc2cc(Cl)c(F)cc2-3)CC1 | 
3 | CN(CC(=O)N1CCC(CNc2nc3c(s2)CCCc2ccc(F)cc2-3)CC1)CC1CC1 | 
13 | CC(C)C(=O)N1CCC(CNc2nc3c(s2)CCOc2cc(F)c(Cl)cc2-3)CC1 | 
6 | O=C(CNCC1CCCO1)N1CCC(CNc2nc3c(s2)CCCc2ccc(F)cc2-3)CC1 (centres undefined) | 
2 | COCCC(=O)N1CCC(CNc2nc3c(s2)CCCc2ccc(F)cc2-3)CC1 | 
5 | Cc1ccc2c(c1)-c1nc(NCC3CCN(C(=O)C(C)C)CC3)sc1CCO2 | IC50 [2]: 61 nM; concentration at 6 h [3]: 330 ng/mL; concentration at 2 h [4]: 2420 ng/g; concentration at 2 h [5]: 840 ng/mL; concentration at 6 h [6]: 880 ng/g
2 | O=C(C1CC1)N1CCC(CNc2nc3c(s2)CCCc2ccc(F)cc2-3)CC1 | 
1 | O=C(C1CCOC1)N1CCC(CNc2nc3c(s2)CCCc2ccc(F)cc2-3)CC1 (centres undefined) | concentration at 6 h [3]: 140 ng/mL; concentration at 2 h [4]: 1220 ng/g; concentration at 2 h [5]: 540 ng/mL; concentration at 6 h [6]: 440 ng/g
3 | COC[C@@H]1CCCN1CC(=O)N1CCC(CNc2nc3c(s2)CCCc2ccc(F)cc2-3)CC1 | 
21 | Cc1ccc2c(c1)-c1nc(NCC3CCN(C(=O)COC(C)C)CC3)sc1CCO2 | 
25 | Cc1ccc2c(c1)-c1nc(NCC3CCN(C(=O)c4ccccn4)CC3)sc1CCO2 | 
6 | O=C(CC1CC1)N[C@H]1CC[C@H](CNc2nc3c(s2)CCCc2ccc(F)cc2-3)CC1 | 
2 | CC(C)C(=O)N1CCC(CNc2nc3c(s2)CCCc2ccc(F)cc2-3)CC1 | 
15 | COCCCNCC(=O)N1CCC(CNc2nc3c(s2)CCCc2ccc(F)cc2-3)CC1 | 
2 | COC(=O)N[C@H]1CC[C@H](CNc2nc3c(s2)CCCc2ccc(F)cc2-3)CC1 | 

Continued, compound first:

Structure (SMILES) | IC50 [1] [nM] | also measured
CCOCC(=O)N1CCC(CNc2nc3c(s2)CCOc2ccc(C)cc2-3)CC1 | 18 | 
CCCCC(=O)N1CCC(CNc2nc3c(s2)CCOc2cc(F)c(Cl)cc2-3)CC1 | 20 | 
COc1ccc2c(c1)-c1nc(NCC3CCN(C(=O)CCN4CCCCC4)CC3)sc1CCO2 | 2460 | 
COCCNCC(=O)N1CCC(CNc2nc3c(s2)CCCc2ccc(F)cc2-3)CC1 | 2 | 
CCCN(C)CC(=O)N[C@H]1CC[C@H](CNc2nc3c(s2)CCCc2ccc(F)cc2-3)CC1 | 6 | 
CC(=O)NC1CCN(CC(=O)Nc2nc3c(s2)CCCc2ccc(F)cc2-3)CC1 | 78 | 
CC(C)N1CCN(CC(=O)N[C@H]2CC[C@H](CNc3nc4c(s3)CCCc3ccc(F)cc3-4)CC2)CC1 | 210 | 
Fc1ccc(-c2csc(Nc3ccccc3)n2)cc1 | 1600 | 
O=C(CN1CCCCC1)N1CCC(CNc2nc3c(s2)CCCc2ccc(Cl)cc2-3)CC1 | 7 | 
O=C(CN1CCCCC1)N1CCC(CNc2nc3c(s2)CCCc2ccccc2-3)CC1 | 6 | 
CN(C)S(=O)(=O)NC[C@H]1CC[C@H](Nc2nc3c(s2)CCSc2ccc(F)cc2-3)CC1 | 3 | 
CCCCC(=O)N1CCC(CNc2nc3c(s2)CCOc2cc(F)c(F)cc2-3)CC1 | 38 | 
O=C(CN1CCOCC1)N1CCC(CNc2nc3c(s2)CCCc2ccc(F)cc2-3)CC1 | 2 | 
CCCCC(=O)N[C@H]1CC[C@H](CNc2nc3c(s2)CCCc2ccc(F)cc2-3)CC1 | 6 | 
CN(C)C(=O)CCCCNc1nc2c(s1)CCCc1ccc(F)cc1-2 | 25 | 
COCC(=O)N1CCC(CNc2nc3c(s2)CCCc2ccc(F)cc2-3)CC1 | 2 | 
O=C1CCCN1[C@H]1CC[C@H](CNc2nc3c(s2)CCCc2ccc(F)cc2-3)CC1 | 5 | 
O=C([C@@H]1CCCO1)N1CCC(CNc2nc3c(s2)CCOc2ccc(F)cc2-3)CC1 |  | concentration at 6 h [3]: 140 ng/mL; concentration at 2 h [4]: 5480 ng/g; IC50 [7]: 19 nM; concentration at 2 h [5]: 930 ng/mL; concentration at 6 h [6]: 640 ng/g
O=C(CN1CCCCC1)N1CCC(CNc2nc3c(s2)CCOc2ccc(F)cc2-3)CC1 |  | IC50 [7]: 71 nM

Structure (SMILES) | IC50 [1] [nM] | also measured
COCCC(=O)N1CCC(CNc2nc3c(s2)CCOc2ccc(F)cc2-3)CC1 |  | IC50 [7]: 22 nM
CCOC(=O)N1CCC(CNc2nc3c(s2)CCCc2ccc(F)cc2-3)CC1 | 4 | 
O=C(CNCC1CC1)N1CCC(CNc2nc3c(s2)CCCc2ccc(F)cc2-3)CC1 | 6 | 
CN(CC(=O)N1CCC(CNc2nc3c(s2)CCOc2ccc(F)cc2-3)CC1)CC1CC1 |  | IC50 [7]: 18 nM
CN1CCN(CC(=O)N2CCC(CNc3nc4c(s3)CCCc3ccc(F)cc3-4)CC2)CC1 | 24 | 
CCCCC(=O)N1CCC(CNc2nc3c(s2)CCOc2ccc(OC)cc2-3)CC1 | 17 | 
CN(C)S(=O)(=O)NC[C@H]1CC[C@H](Nc2nc3c(s2)-c2ccccc2Sc2ccccc2-3)CC1 | 15 | 
COCC(=O)N1CCC(CNc2nc3c(s2)CCOc2ccc(F)cc2-3)CC1 |  | IC50 [7]: 37 nM
CC(=O)N1CCC(CNc2nc3c(s2)CCOc2ccc(F)cc2-3)CC1 |  | IC50 [7]: 69 nM
O=C(N[C@H]1CC[C@H](CNc2nc3c(s2)CCCc2ccc(F)cc2-3)CC1)c1cccs1 | 15 | 
O=C([C@H]1CCCO1)N1CCC(CNc2nc3c(s2)CCOc2ccc(F)cc2-3)CC1 |  | concentration at 6 h [3]: 390 ng/mL; concentration at 2 h [4]: 2440 ng/g; IC50 [7]: 5 nM; concentration at 2 h [5]: 970 ng/mL; concentration at 6 h [6]: 1080 ng/g
CN(C)CC(=O)N[C@H]1CC[C@H](CNc2nc3c(s2)CCCc2ccc(F)cc2-3)CC1 | 81 | 
O=C(CN1CCCCC1)N[C@H]1CC[C@H](CNc2nc3c(s2)CCCc2ccc(F)cc2-3)CC1 | 29 | 
CS(=O)(=O)NC[C@H]1CC[C@H](Nc2nc(-c3ccc(F)cc3)cs2)CC1 | 23 | 
CC(C)C(=O)N1CCC(CNc2nc3c(s2)CCOc2cc(F)c(F)cc2-3)CC1 | 40 | 
O=C1CC[C@H](C(=O)N2CCC(CNc3nc4c(s3)CCCc3ccc(F)cc3-4)CC2)O1 | 4 | 
Nc1nc2c(s1)-c1ccccc1Sc1ccccc1-2 | 1800 | 
O=C(CN1CCOCC1)N1CCC(CNc2nc3c(s2)CCOc2ccc(F)cc2-3)CC1 |  | IC50 [7]: 41 nM
O=C(N[C@H]1CC[C@H](CNc2nc3c(s2)CCCc2ccc(F)cc2-3)CC1)C1CC1 | 6 | 
